Assay results pooled from the literature.
Each line is one published result; the experiments were not run side by side.
Target: cAMP-dependent protein kinase catalytic subunit alpha (PRKACA, Homo sapiens, UniProt P17612)

Nc1ncnc2c1ncn2[C@@H]1O[C@H](COP(=O)(O)OP(=O)(O)OP(=O)(O)O)[C@@H](O)[C@H]1O — Km (enzyme activity, substrate; pH 7.4): 16.9 µM
Cc1nn(C)cc1-c1nc2c(N3CCN(Cc4ccc(Cl)cc4)CC3)c(Cl)cnc2[nH]1 — remaining binding (binding, competition with immobilised ligand; 1 µM): 57%
O=c1[nH]c2ccccc2n1C1CCN(Cc2ccc(-c3[nH]c4cc5ncnc5cc4nc3-c3ccccc3)cc2)CC1 — remaining signal (cell-free assay; 0.5 µM): 106%
Cn1cc(-c2cc(F)cc(N3CCn4c(cc5c4CCCC5)C3=O)c2CO)cc(Nc2ccc(N3CCN(C4COC4)CC3)cn2)c1=O — inhibition (enzyme activity, inhibitor; 0.1 µM): 6%
Cn1cncc1[C@@](O)(COc1ccc(C#N)cc1-c1ccc(OC(F)(F)F)cc1)c1ccc(C#N)cc1 — remaining binding (cell-free assay, competition with immobilised ligand; 1 µM): 94%
COc1ncccc1-c1cnn2ccc(N3CCN(C(=O)OC(C)C)CC3)nc12 — remaining binding (binding, competition with immobilised ligand; 1 µM): 66%
C#Cc1n[nH]c2c(-c3cn([C@@H](C)c4ccccc4)c(=O)[nH]c3=O)cc(F)cc12 — inhibition (enzyme activity, inhibitor; 0.1 µM): 0%
Nc1ncc(-c2nc(N3CCOCC3)nc(N3CCOCC3)n2)c(C(F)F)n1 — remaining binding (binding, competition with immobilised ligand; 10 µM): 85%
C#Cc1n[nH]c2c(-c3cn(C(C)c4ccccn4)c(=O)[nH]c3=O)cc(F)cc12 (stereo not shown) — inhibition (enzyme activity, inhibitor; 1 µM): 15.6%
Cn1cc(-c2cccc(N3CCc4c(sc5c4CC(C)(C)C5)C3=O)c2CO)cc(Nc2ccncn2)c1=O — inhibition (enzyme activity, inhibitor; 1 µM): -3%
